# Assay outcomes (PubChem)
# Hits are enriched below; roughly 1.8% of the tested compounds scored in any of these assays.
# MBD2 inh = inhibitors of human MBD2 binding to methylated oligonucleotide | TR-FRET | inhibition, % at 4.4 µM | hit rate 0.31% among 370,000 | AID 686964; in the data active = inhibition above about 13%
# CASP6 VEID inh = caspase-6 (human) enzyme inhibition; hit rate 0.53% among 350,000; purified caspase-6, Z-VEID-R110 cleavage fluorescence; AID 686996; inhibition, % at 12.5 µM;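 active = mean inhibition across replicates at least about 35%, with every replicate also reaching that limit, limit read from the data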;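 note: 0% = median of neutral control wells and 100% = no fluorescence left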
# UHRF1 MBD2 ctr = blocks human UHRF1 binding to methylated DNA | hit rate 0.75% among 370,000 | UHRF1 binding to methylated oligo, TR-FRET | inhibition, % at 4.4 µM | Q96T88; in the data active = inhibition above about 21%;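 note: UHRF1 SRA domain binding a hemimethylated CpG hairpin DNA probe; 0% = median of test compound wells and 100% = reference inhibitor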
# Target sequence (Q96T88 whole entry, looked up, the tested form may be a part): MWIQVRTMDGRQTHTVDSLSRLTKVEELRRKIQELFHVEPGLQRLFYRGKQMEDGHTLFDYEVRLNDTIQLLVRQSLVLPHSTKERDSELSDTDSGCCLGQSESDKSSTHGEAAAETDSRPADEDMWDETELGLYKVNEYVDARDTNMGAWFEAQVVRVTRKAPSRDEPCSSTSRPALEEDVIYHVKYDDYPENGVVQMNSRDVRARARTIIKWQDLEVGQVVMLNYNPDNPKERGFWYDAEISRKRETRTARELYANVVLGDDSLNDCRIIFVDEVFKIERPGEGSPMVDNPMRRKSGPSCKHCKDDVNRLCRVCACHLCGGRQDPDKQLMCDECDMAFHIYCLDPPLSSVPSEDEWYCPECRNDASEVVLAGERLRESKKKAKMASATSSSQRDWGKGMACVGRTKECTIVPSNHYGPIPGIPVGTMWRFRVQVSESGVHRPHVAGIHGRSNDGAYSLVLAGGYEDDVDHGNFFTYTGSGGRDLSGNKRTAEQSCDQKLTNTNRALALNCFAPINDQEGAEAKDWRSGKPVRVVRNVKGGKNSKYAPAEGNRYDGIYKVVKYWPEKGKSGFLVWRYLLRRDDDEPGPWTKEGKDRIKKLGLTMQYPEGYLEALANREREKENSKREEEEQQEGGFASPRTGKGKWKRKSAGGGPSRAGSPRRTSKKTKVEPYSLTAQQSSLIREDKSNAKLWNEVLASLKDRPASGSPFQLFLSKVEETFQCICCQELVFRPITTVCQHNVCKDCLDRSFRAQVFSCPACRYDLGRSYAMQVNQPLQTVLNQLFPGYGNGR
# LEDGF integ inh = blocks HIV-1 LEDGF/p75-dependent DNA integration. TR-FRET IN-LEDGF/p75 DNA integration, Eu/Cy5. inhibition, % at 3.7 µM. hit rate 0.64% among 370,000;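 active = inhibition above the screen-wide mean plus 3 SD, cut at about 13% in these data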;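 note: signal is the Cy5 over europium emission ratio at 671 and 618 nm; 0% = plate median of compound wells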
# NSD2 HMT inh = blocks human histone methyltransferase NSD2; hit rate 0.54% among 310,000; O96028; inhibition, % at 12.5 µM; NSD2 peptide methylation, AlphaScreen, 120 min; in the data active = inhibition above about 50%
# TDP2 inh = blocks human TDP2 phosphodiesterase activity | inhibition, % at 12.8 µM | hit rate 0.34% among 370,000 | AID 720702 | O95551 | recombinant TDP2, T5PNP hydrolysis, p-nitrophenol absorbance 415 nm;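 active = inhibition above the mean of all tested compounds plus 3 SD, set per campaign, cut at about 25% in these data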;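 note: 0% = DMSO with enzyme and 100% = buffer with substrate but no TDP2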
#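 Read-out basis: percent inhibition. System: recombinant human TDP2. Buffer or medium: Mg2+-containing Tris-HCl buffer, pH 7.5. Repeats: single replicate. Timing: reaction 2 h, 37 °C. Benchmarks: high control without enzyme, low control DMSO plus TDP2. Probe or stimulus: 5 mM T5PNP. Doses: 12.8 µM only. Measured by: epi absorbance of p-nitrophenol freed from T5PNP by hydrolysis.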
# IN multimer act = activates HIV-1 integrase multimerization in LEDGF counter-screen; shares compounds with LEDGF integ inh; hit rate 17% among 2,000; TR-FRET HIV-1 integrase multimerization, biochemical; activation, % at 7.7 µM; in the data active = activation above about 8.9%
# TRFRET interf = optically interferes with TR-FRET readout in LEDGF counter-screen; inhibition, % at 7.7 µM; AID 1053135; TR-FRET optical interference counterscreen, HIV-1 IN multimerization; 2,000 tested, under 10 active; shares compounds with LEDGF integ inh;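 active = inhibition above the mean over all tested compounds plus 3 SD, which no compound reached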;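 note: 0% = integrase with antibodies and DMSO and 100% = antibodies without integrase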
# IN-LEDGF confirm = confirmation of HIV-1 LEDGF/p75-dependent integration inhibitors; inhibition, % at 3.7 µM; TR-FRET LEDGF/p75-dependent HIV-1 integration, biochemical; hit rate 36% among 2,000; shares compounds with LEDGF integ inh; in the data active = inhibition above about 14%
# Active calls of the source: *; x = no result shown.
SMILES,MBD2 inh,CASP6 VEID inh,UHRF1 MBD2 ctr,LEDGF integ inh,NSD2 HMT inh,TDP2 inh,IN multimer act,TRFRET interf,IN-LEDGF confirm
O=S(=O)(N[C@@H]1CCCN(Cc2ccc(OCCO)cc2)C1)c1cc(C(F)(F)F)ccc1Cl,x,-3,x,x,x,x,x,x,x
O=C(Nc1cccc(Cl)c1N1CCOCC1)c1cccs1,-2,1,-2,5,x,3,x,x,x
Nn1c(SCC(=O)N2CCCCCC2)nnc1-c1ccncc1,-1,-4,2,26*,0,5,1,-3,1
Oc1cccc(/C=N/NC(=S)NCCN2CCOCC2)c1O,5,5,30*,79*,3,13,5,-26,-5
CC(=O)N(C)C[C@@H]1Oc2ncc(C#Cc3ccccc3F)cc2C(=O)N([C@H](C)CO)C[C@@H]1C,x,-1,x,x,x,x,x,x,x
O=C(Nc1ccccc1N1CCCCC1)c1ccc(OC(F)F)cc1,-2,-1,2,36*,7,5,1,-4,4
Cc1cc(-c2csc(N)n2)c(C)n1Cc1ccco1,0,-3,0,24*,1,12,17*,-85,80*
N#Cc1nc(-c2cccs2)oc1NCc1ccco1,-5,x,-4,12,4,0,x,x,x
CC1CCN(C(=O)COC(=O)c2ccc(Br)o2)CC1,2,-3,9,22*,-10,8,1,-4,-4
COc1cccc(C=Nc2ccc(N3CCOCC3)cc2)c1O,1,-3,1,18*,1,24,2,-8,-3
Cn1c(SCC(=O)NCc2ccc(F)cc2)nc2ccccc21,0,x,0,-4,0,8,x,x,x
C[C@@H](NC(=O)[C@H]1[C@H](CO)[C@H]2Cn3c(cccc3=O)[C@@H]1N2Cc1ccccc1)c1ccccc1,x,-2,x,x,x,x,x,x,x
C[C@H](CO)N1C[C@H](C)[C@H](CN(C)S(=O)(=O)c2ccccc2)Oc2ccc(NC(=O)CCC(F)(F)F)cc2C1=O,x,2,x,x,x,x,x,x,x
O=P(O)(O)COc1ccccc1P(=O)(c1ccccc1)c1ccccc1,-3,x,0,19*,-4,7,-2,13,0
NC(=O)c1ccsc1NC(=O)c1ccc(S(=O)(=O)N2CCCCC2)cc1,4,-1,2,22*,x,-7,-3,17,1
COc1cccc(-c2cn(CC[C@@H]3CC[C@H](NC(C)=O)[C@@H](CO)O3)nn2)c1,x,-1,x,x,x,x,x,x,x
C[C@@]12C(=O)N(c3cccc(Cl)c3)C(=O)N1[C@@H]1c3ccccc3OC[C@@H]1[C@H]2c1ccccc1,4,-3,0,34*,x,4,1,-6,1
COc1cccc(C(=O)Nc2nc(-c3ccccc3)c(-c3ccccc3)o2)c1,-2,-2,-1,14*,-3,-2,0,-2,19*
COc1cccc(SCc2noc(C(=O)NCc3ccccc3)c2C(=O)NCc2ccccc2)c1,3,-1,3,48*,x,8,-1,7,-5
COc1ccc(S(=O)(=O)N(CC(=O)Nc2ccc(S(=O)(=O)N3CCOCC3)cc2)c2ccccc2)cc1,3,x,-2,20*,1,2,1,-2,1
CC1C=CC=CCCC=CC=CC=CC=CC(OC2O[C@H](C)[C@@H](O)[C@H](N)[C@@H]2O)CC(O)C(C(=O)O)C(O)CC(=O)CC(O)C(O)CCC(O)CC(O)CC(O)CC(=O)OC(C)C(C)C1O (stereo partly drawn),-4,x,4,26*,4,-2,0,-2,43*
CCCNC(=O)[C@H]1[C@H](CO)[C@H]2Cn3c(cccc3=O)[C@H]2N1Cc1cccc(F)c1,x,0,x,x,x,x,x,x,x
CC1(C(=O)NC(=S)N(Cc2ccccc2)c2ccccn2)CC1(Cl)Cl (stereo not drawn),-1,1,-5,3,-1,13,x,x,x
CN1c2ccc(Br)cc2[C@@H]2[C@@H](CCN2C(=O)C2CCC2)[C@@H]1CO,x,1,x,x,x,x,x,x,x
CN(Cc1ccccc1)c1cc2c(c3c1ccn3C)C1CCC2C1 (stereo not drawn),-2,-2,-4,52*,x,1,-1,3,-5
SMILES,MBD2 inh,CASP6 VEID inh,UHRF1 MBD2 ctr,LEDGF integ inh,NSD2 HMT inh,TDP2 inh,IN multimer act,TRFRET interf,IN-LEDGF confirm
CCCCc1cc(=O)oc2cc(C)c(CN3CCCC3)c(O)c12,3,x,6,17*,1,-12,0,2,16*
O=C(N/N=C/C=C\c1ccco1)c1cccs1,3,34,8,15*,4,16,8,-30,20*
CNC[C@H]1Oc2ccc(NC(=O)CCN3CCOCC3)cc2CC(=O)N([C@@H](C)CO)C[C@@H]1C,x,-1,x,x,x,x,x,x,x
Oc1ccc(-c2csc(Nc3ncccn3)n2)cc1O,2,20,9,17*,29,-1,27*,-134,6
C=CCn1c(SCC(=O)c2ccc(O)c(O)c2)nnc1-c1ccccc1OC,1,18,3,-6,x,-8,x,x,x
O=C(C[C@H]1CC[C@@H](NC(=O)Nc2ccccc2F)[C@H](CO)O1)NCc1ccc(F)cc1,x,2,x,x,x,x,x,x,x
CCCn1c(SCC(=O)c2cc(C)n(-c3ccc4c(c3)OCO4)c2C)n[nH]c1=O,2,13,-1,0,10,-1,x,x,x
O=[N+]([O-])c1cc(Br)c(O)c(C=Nc2ccc(N3CCOCC3)cc2)c1,-5,12,0,26*,3,21,8.9*,-32,15*
COCC(=O)Nc1ccc2c(c1)C(=O)N(C)[C@@H]1CC[C@H](CC(=O)N3CCc4ccccc4C3)O[C@H]1CO2,x,1,x,x,x,x,x,x,x
CC(=C/c1ccco1)/C=N/NC(=O)Cc1cccn1C,2,20,5,21*,1,-2,-1,5,10
O=C(COC(=O)c1ccc[nH]c1=O)NC1CCCCCCC1,0,-3,2,2,-1,12,x,x,x
COc1ccc(CNS(=O)(=O)NCc2ccc(OC)c(OC)c2)cc1OC,1,-2,-1,2,-1,-3,x,x,x
Cc1ccc(O)c(-c2[nH]ncc2C(=O)c2ccc(Br)cc2)c1,8,-3,2,14*,1,-7,-1,4,-5
CC(=O)Nc1ccc(S(=O)(=O)N2CCC(NC(=O)C(Cc3ccc(C)cc3)NC(C)=O)CC2)cc1 (stereo not drawn),1,2,-1,0,-2,9,x,x,x
COC(=O)c1cc(S(=O)(=O)N2CCOCC2)c(Cl)cc1N1CCOCC1,3,x,3,0,-1,5,x,x,x
CCc1nc2c(OCC3COc4ccccc4O3)cccn2c1N(C)C(=O)c1cccc(OC)c1 (stereo not drawn),3,0,-1,20*,3,-5,1,-6,0
